From ChEMBL document CHEMBL1123129, “Hypolipidemic activity of indan-1,3-dione derivatives in rodents” (J Med Chem, 1985)

How the values were obtained:
Rattus norvegicus [1] = assay: Compound was evaluated for the hypolipidemic activity at 20 mg/kg per day orally for 14 days on lipid content in rat liver; type: functional; conditions: route oral
Procedure, shortened: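 Male Sprague–Dawley rats were dosed orally for 14 days. Liver, small intestine and a 24-h fecal collection were lipid-extracted. Extracts were assayed for cholesterol (modified Liebermann–Burchard), triglyceride (enzymatic kit), neutral lipids, phospholipids and protein. Values are % of 1% CMC vehicle control, mean ± SD, N = 6.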

Rattus norvegicus [2] = assay: Compound was evaluated for the hypolipidemic activity at 20 mg/kg per day orally for 14 days on protein content in rat lipoprotein chylomicron; type: functional; conditions: route oral
Procedure, shortened: (§1)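 Male Sprague–Dawley rats (~300 g) were dosed orally each day. Blood was drawn from the abdominal vein. Lipoprotein fractions (chylomicron, VLDL, LDL, HDL) were separated by the Hatch–Lees and Havel methods. Each fraction was assayed for cholesterol, triglyceride (enzymatic kit), neutral lipids, phospholipids and Lowry protein. Values are % of 1% CMC vehicle control, N = 6.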

[3] = biological target: T1, ATP-citrate synthase (Mus musculus) (UniProt Q91V92); assay: In Vitro evaluation for the CF1 liver enzyme activity on ATP-Citrate Lyase exchange at concentration 100 uM
T1 sequence (whole entry): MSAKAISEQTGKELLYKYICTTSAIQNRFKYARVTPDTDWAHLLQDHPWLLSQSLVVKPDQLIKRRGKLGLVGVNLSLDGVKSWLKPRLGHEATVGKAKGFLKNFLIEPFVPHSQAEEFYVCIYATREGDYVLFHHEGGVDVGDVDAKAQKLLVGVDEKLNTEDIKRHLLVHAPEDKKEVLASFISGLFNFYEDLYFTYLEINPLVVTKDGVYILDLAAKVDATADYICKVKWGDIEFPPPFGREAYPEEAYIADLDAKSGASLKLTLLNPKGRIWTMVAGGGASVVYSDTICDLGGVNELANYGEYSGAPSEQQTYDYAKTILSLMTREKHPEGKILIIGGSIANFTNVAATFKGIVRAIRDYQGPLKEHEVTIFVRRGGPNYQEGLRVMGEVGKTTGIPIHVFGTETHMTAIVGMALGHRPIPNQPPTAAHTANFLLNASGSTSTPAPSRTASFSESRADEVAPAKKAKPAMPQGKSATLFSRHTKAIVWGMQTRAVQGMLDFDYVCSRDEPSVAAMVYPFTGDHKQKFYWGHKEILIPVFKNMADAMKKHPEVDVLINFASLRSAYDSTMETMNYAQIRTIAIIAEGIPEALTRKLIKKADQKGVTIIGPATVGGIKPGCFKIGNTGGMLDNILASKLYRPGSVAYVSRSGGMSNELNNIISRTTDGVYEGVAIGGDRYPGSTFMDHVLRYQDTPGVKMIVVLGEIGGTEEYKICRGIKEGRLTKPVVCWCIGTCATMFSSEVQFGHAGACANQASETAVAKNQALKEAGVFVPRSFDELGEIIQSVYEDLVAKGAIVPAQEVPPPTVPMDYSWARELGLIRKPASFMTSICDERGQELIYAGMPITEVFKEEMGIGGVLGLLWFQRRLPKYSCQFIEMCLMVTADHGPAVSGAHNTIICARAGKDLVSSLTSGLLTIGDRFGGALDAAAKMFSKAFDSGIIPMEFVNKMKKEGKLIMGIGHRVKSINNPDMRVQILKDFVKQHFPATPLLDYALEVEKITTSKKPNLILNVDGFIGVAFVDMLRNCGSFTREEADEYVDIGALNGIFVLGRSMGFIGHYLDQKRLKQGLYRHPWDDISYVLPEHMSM
Procedure, shortened: (§2)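 Liver was taken from CF1 male mice and made into 10% homogenates, which were incubated with test compound at 50, 100 or 200 µM. Each enzyme was assayed by its literature method, and protein was measured by Lowry. N = 6. Activity is expressed as % of untreated control ± SD.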

Mus musculus = assay: Compound was evaluated for the hypolipidemic activity in CF1 male mice at a dose of 10 mg/kg orally for Serum triglyceride at 16th day; type: functional; conditions: route oral
Procedure, shortened: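 CF1 male mice received the agent orally in 1% CMC at 10–60 mg/kg per day. Tail-vein blood was taken on days 9 and 16. Serum cholesterol was measured by modified Liebermann–Burchard on duplicate 25-µL samples, and serum triglyceride on day 16 in duplicate 50-µL samples. Values are % of vehicle control, mean ± SD, N = 6; Student's t test.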

Rattus norvegicus [4] = assay: Compound was evaluated for the hypolipidemic activity at 20 mg/kg per day orally for 14 days on cholesterol content in rat LDL; type: functional; conditions: route oral; procedure, shortened: as §1
[5] = biological target: Acetyl-CoA carboxylase 1 (Mus musculus) (UniProt Q5SWU9); assay: In Vitro evaluation for the CF1 liver enzyme activity on Acetyl-CoA carboxylase at concentration 100 uM; procedure, shortened: as §2
Rattus norvegicus [6] = assay: Compound was evaluated for the hypolipidemic activity at 20 mg/kg per day orally for 14 days on neutral lipids content in rat LDL; type: functional; conditions: route oral; procedure, shortened: as §1
[7] = biological target: T2, Sterol O-acyltransferase 1 (Mus musculus) (UniProt Q61263); assay: In Vivo effect for the hypolipidemic activity on Acyl-COA cholesterol acyltransferase in CF1 mice after 16 days of oral administration at a dose of 40 mg/kg; type: functional, organism-based; set-up: dose 40 mg/kg
T2 sequence (whole entry): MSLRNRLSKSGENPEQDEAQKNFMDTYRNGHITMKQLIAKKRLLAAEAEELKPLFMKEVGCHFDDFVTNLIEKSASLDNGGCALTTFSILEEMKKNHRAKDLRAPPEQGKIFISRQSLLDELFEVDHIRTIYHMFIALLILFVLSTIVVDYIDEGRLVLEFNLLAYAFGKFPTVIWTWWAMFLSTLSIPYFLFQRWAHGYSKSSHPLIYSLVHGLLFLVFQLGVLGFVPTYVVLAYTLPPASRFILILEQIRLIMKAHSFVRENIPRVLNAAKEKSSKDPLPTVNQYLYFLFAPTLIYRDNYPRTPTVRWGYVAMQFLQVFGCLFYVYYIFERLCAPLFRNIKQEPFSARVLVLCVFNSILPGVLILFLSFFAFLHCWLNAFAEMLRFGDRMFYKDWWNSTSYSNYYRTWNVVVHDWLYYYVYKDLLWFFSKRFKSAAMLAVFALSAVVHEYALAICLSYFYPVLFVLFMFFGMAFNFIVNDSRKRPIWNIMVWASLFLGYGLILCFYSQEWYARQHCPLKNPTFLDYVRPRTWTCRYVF
Procedure, shortened: (§3)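 CF1 male mice are dosed orally at 10–60 mg/kg per day for 16 days, with 1% CMC as the control vehicle. Liver is homogenized at 10% in 0.25 M sucrose + 0.001 M EDTA, pH 7.2. Enzymes are assayed by literature methods, with Lowry protein. Activity is given as % of control (X ± SD, N = 6), with p from Student's t test.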

[8] = biological target: Cholesterol 7-alpha-hydroxylase (Cytochrome P450 7A1) (Mus musculus, UniProt Q64505); assay: In vitro percent Cholesterol 7-alpha-hydroxylase activity in mouse CF1 liver microsomes at 100 uM; set-up: species or system Microsome; conditions: read-out: Control
Sequence of Cholesterol 7-alpha-hydroxylase (Cytochrome P450 7A1) (Q64505 whole entry): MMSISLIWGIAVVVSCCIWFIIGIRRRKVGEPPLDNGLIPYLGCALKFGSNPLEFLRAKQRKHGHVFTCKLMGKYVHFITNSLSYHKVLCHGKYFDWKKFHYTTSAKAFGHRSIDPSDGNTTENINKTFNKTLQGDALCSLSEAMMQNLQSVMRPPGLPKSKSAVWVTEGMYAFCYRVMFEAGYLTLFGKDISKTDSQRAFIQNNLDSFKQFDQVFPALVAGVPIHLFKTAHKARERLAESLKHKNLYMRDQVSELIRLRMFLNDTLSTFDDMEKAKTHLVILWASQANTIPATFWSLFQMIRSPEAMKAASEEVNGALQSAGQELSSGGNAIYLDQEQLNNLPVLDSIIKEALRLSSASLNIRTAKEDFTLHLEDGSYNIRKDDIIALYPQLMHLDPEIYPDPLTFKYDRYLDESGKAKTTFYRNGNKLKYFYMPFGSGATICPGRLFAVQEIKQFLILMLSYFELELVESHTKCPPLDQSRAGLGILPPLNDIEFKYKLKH
Procedure, shortened: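 Mouse liver enzymes assayed in vitro on 10% homogenates of CF1 male mouse liver, with test drug added at 50–200 μM. Each enzyme follows a published procedure. Protein is measured by Lowry. Activity is given as % of untreated control (X ± SD, N = 6).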

[9] = biological target: T2, Sterol O-acyltransferase 1 (Mus musculus); assay: In Vivo effect for the hypolipidemic activity on Acyl-COA cholesterol acyltransferase in CF1 mice after 16 days of oral administration at a dose of 10 mg/kg; type: functional, organism-based; set-up: dose 10 mg/kg; procedure, shortened: as §3

Control [3]: 51% | Control [5]: 93% | Control [7]: 42% | activity at 100 µM [8]: 144% | Control [9]: 92%
SMILES: COc1ccc(C2C(=O)c3ccccc3C2=O)cc1 [ANISINDIONE]
Control (Rattus norvegicus [1]): 98% | Control (Rattus norvegicus [2]): 118% | Control (Mus musculus): 64% | Control (Rattus norvegicus [4]): 18% | Control (Rattus norvegicus [6]): 69%
